According to PubChem BioAssay AID373 (The Scripps Research Institute Molecular Screening Center, 2006):
Out of some 60,000 compounds screened, about 60 (0.1%) were called active.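 The calls were made as follows: active = activation above the screen-wide mean plus 3 SD (cut at about 4.5% in these data, passing the limit was not always enough); inactive = the rest, inconclusive results apart.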 Many of the other results were omitted from the sample, so actives are more common in it than they were.

Biological target: Sphingosine 1-phosphate receptor 3 (Homo sapiens) (UniProt Q99500)
Sequence (Q99500 whole entry, looked up): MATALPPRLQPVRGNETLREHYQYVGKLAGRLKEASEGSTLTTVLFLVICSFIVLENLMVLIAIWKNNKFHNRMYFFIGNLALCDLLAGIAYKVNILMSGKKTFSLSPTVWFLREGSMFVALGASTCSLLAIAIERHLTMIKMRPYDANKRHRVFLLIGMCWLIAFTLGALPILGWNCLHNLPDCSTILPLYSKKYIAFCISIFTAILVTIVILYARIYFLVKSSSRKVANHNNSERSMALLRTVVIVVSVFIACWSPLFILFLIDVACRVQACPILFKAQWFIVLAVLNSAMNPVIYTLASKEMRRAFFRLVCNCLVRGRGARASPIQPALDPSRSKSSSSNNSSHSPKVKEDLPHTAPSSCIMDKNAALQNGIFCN
Assay: activators of S1P3 receptor signaling – cell-based, primary and confirmation, NFAT-BLA reporter, primary screen (AID 373)
Settings: S1P3 NFAT-BLA reporter cells, agonism, FRET ratio, at 4.5 µM, active compounds read high, relative to 1 µM S1P, basal subtracted
Procedure, shortened: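 Measure – % activation relative to 1 µM S1P (100%), per plate · System – stable CHO line with human S1P3, Gα16, NFAT-BLA reporter · Timing – cells plated overnight, compound 4 h 37 °C, substrate 2 h RT · Technique – fluorescent BLA substrate, ex 405 nm, em 460/535 nm ratio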

activation, inactive:
CCOc1ccc(CNC(=O)C2CC(=O)N(C3CCCC3)C2)cc1OC (configuration not stated) 0.9%
O=C1CCC(Cc2ccccc2)N1 (configuration not stated) 0.3%
CCCCOc1ccc(-c2nnc(-c3ccco3)o2)cc1 -0.5%
COC(=O)N1CN(C(=O)OC)CN(C(=O)OC)C1 -0.2%
COC(=O)CN(c1nc(C)c(Cl)c(OC)n1)S(=O)(=O)c1ccc(C)cc1 -1.1%
O=C(O)c1ccc(NS(=O)(=O)c2cccc3nsnc23)cc1 -0.5%
Cn1c(=O)[nH]c(=O)c2c1nc(Br)n2CCCCSc1nc2ccccc2o1 -1.6%
O=C(NCCN1CCOCC1)c1ccc2c(c1)ncn2C1CCCC1 -0.2%
COc1cccc(OCC(=O)Nc2ccccc2C(N)=O)c1 -1.1%
CCOC(=O)N1CCN(C(=O)c2cc3c(-c4ccc(Cl)cc4)nn(C)c3s2)CC1 -1.5%
Cc1cc(C)c2nc(SCCC#N)nc(C)c2c1 -0.8%
c1cc(-c2nn[nH]n2)ccc1CN1CCCCC1 -0.2%
N#CC(C(N)=O)=C1CCC2(CC1)OCCCCO2 -0.6%
CC(CNC(=O)c1ccc(Br)o1)NC(=O)c1ccc(Br)o1 (configuration not stated) -0.8%
Cc1ccc(OCC(=O)Nc2ccc(-c3nc4ncccc4o3)cc2)cc1 0.4%
O=c1c2ccccc2[nH]c(=S)n1CCN1CCC(=C(c2ccc(F)cc2)c2ccc(F)cc2)CC1 -2.2%
Cc1cc(NC(=O)CCC(=O)N(c2ccccc2)C(C(=O)NC2CCCC2)c2ccncc2)no1 (configuration not stated) -0.2%
O=C(OCCO)c1cc(Cl)c(C(=O)OCCO)cc1Cl -1.2%
Cc1cccc(NC(=O)C2CCN(S(=O)(=O)c3cccc4cccnc34)CC2)c1 -0.2%
CN(C)c1ccnc2sc3c(=O)n(Cc4ccccc4)cnc3c12 -1.9%
CCN1C(=O)/C(=C2\SC(N3CCCCC3)=NC2=O)c2ccccc21 -0.5%
COc1ccc2c(c1OC)C(=O)OC2c1c(O)nc(SC)n(-c2ccccc2)c1=O (configuration not stated) -2.9%
CCc1nnc(NC(=O)c2cccs2)s1 0.7%
COc1ccc(C(=O)N(CCN2CCOCC2)CC(=O)NC2CCCC2)cc1OC 0.6%
CCn1c(=O)cc(O)c2ccccc21 0.7%
CCOC(=O)C1=C(C)N=c2s/c(=C\C(=O)OC)c(=O)n2C1c1ccc(OC)cc1 (configuration not stated) -0.8%
O=C(CCc1ccccc1)Nc1cccc(-c2nnc(-c3ccco3)o2)c1 -0.9%
CCc1cc(=O)oc2cc(C)cc(OC(C)C(=O)O)c12 (configuration not stated) -0.4%
COc1ccc(Cn2nnc3c(=O)[nH]c(C4CCN(C(=O)c5ccccc5Cl)CC4)nc32)cc1 -0.1%
COc1ccc(N2C(=O)C3CCCN3C2c2cccc(OC)c2)cc1 (configuration not stated) -0.5%
Cc1ccc(C(=O)Nc2nnc(-c3cccs3)s2)cc1C -0.6%
COc1ccccc1NC(=O)CN1CCN(S(=O)(=O)c2ccc(Br)cc2)CC1 -0.8%
Cc1ccc(C(C(=O)NCc2ccco2)N(CC2CCCO2)C(=O)Cn2nnc3ccccc32)cc1 (configuration not stated) -0.7%
CC1CCN(Cc2nc3c(c(=O)n(C)c(=O)n3C)n2Cc2cccc3ccccc23)CC1 -0.5%
COC(=O)Cn1c(=NC(=O)CSCC(=O)Nc2cc(C)on2)sc2ccccc21 -0.5%
COC(=O)c1c(-c2ccc(C)cc2)csc1N -0.4%
CCOC(=O)N1CCN(CC(=O)c2ccc3c(c2)CCN3)CC1 0%
CC(C)(C)c1ccc(NC(=O)NCc2ccco2)cc1 -0.2%
CC(=O)CCS(=O)(=O)c1ccc(C)c(C)c1 -3%
COC(=O)c1ccc(CSc2nncn2C)cc1 -1.1%
CCn1cc(C(=O)NCC2CCCO2)c(=O)c2cc(S(=O)(=O)N3CCCCC3)ccc21 (configuration not stated) -0.3%
O=c1oc2c(CN3CCCCC3)c(O)ccc2c2c1CCCCC2 -1%
